Assay outcomes (PubChem BioAssay)
F508del corr: correctors of CFTR F508del function in bronchial epithelial cells; CFBE cells, YFP halide quenching; stimulated with forskolin plus potentiator P3; % fluorescence drop versus neutral controls; activity (quench increase), % at 7.58 µM; 350,000 tested, 0.36% active;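 active means mean added fluorescence quench of at least 8% versus neutral control, with both replicates also reaching 8%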;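 further: cells transiently co-express mutant CFTR-F508del with the halide-sensitive YFP; corrector assay measuring rescue of mutant channel to the surface after 24 h compound exposure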
SUMO1 PPI mod: SUMO1-SIM interaction modulation | P63165 | SUMO1 binding to a labelled peptide, TR-FRET, 1 h | inhibition, % at 20 µM | 360,000 tested, 0.33% active; in the data active means inhibition above about 37%
Target sequence (P63165 whole entry, looked up): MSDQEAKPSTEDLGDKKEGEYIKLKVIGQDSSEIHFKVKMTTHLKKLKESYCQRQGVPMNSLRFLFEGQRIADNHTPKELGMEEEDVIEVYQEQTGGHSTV
LMPTP inh: blocks human LMPTP phosphatase | P24666 | recombinant LMPTP-A, OMFP fluorogenic substrate, fluorescence intensity | inhibition, % at 20 µM | 360,000 tested, 0.22% active | AID 651560;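 active means compounds that cut the enzyme signal by at least half of the control window in the single-dose screen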
Target sequence (P24666 whole entry, looked up): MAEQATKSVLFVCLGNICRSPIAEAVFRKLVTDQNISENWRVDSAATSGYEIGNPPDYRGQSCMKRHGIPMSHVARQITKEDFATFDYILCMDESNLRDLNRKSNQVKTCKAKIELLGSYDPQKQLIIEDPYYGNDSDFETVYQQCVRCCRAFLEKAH
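Test system: LMPTP-A phosphatase enzyme; input: 0.625 nM LMPTP-A final; reagent: OMFP substrate, 400 µM final; compound dosing: 20 µM single dose, 3% DMSO; incubation: 50 min dark incubation at room temperature; measured by: endpoint fluorescence intensity from OMFP dephosphorylation; measure: % inhibition relative to no-enzyme and uninhibited control wells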
Scp1 inh: blocks human Scp-1 phosphatase activity. Recombinant Scp1, phosphopeptide, malachite green phosphate absorbance. inhibition, % at 20 µM. 340,000 tested, 0.88% active. AID 493091;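 active means inhibition above about 50% at 20 µM, limit read from the data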
Target sequence (Q9GZU7 76-261 limits assumed): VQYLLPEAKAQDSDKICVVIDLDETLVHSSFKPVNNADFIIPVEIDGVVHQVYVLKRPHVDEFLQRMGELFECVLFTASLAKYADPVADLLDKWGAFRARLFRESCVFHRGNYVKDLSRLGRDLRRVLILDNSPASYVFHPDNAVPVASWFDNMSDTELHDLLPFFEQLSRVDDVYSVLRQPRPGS
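Test system: SCP-1 phosphatase catalytic domain, residues 76-261; measured by: colorimetric phosphate reagent with accelerator and stabiliser, absorbance at 630 nm; timing: enzyme reaction 45 min at room temperature, colour 5 min, stabilisation 30 min; also added: Phosphorylated 17-residue peptide substrate; compound dosing: one concentration, 20 µM, with 1.0% DMSO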
DNMT1 block: inhibitors of human DNMT1. P26358. DNMT1 molecular beacon, Hinp1I cleavage, fluorescence. inhibition (reported as % activation of signal), % at 10 µM. 360,000 tested, 0.83% active; in the data active means inhibition above about 50%
STEP block: inhibitors of human striatal-enriched phosphatase STEP | inhibition, % at 20 µM | recombinant STEP, OMFP fluorogenic substrate, fluorescence | P54829 | 360,000 tested, 0.25% active;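 active means inhibition at 20 µM, scaled per plate between control wells, above about 37%, limit read from the data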
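System: STEP phosphatase, cell-free reaction; Buffer or medium: Bis-Tris pH 6.0 buffer with DTT, detergent; Incubation: 20 min at room temperature, dark; Measured by: fluorescence, 480/540 nm.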
A number is an active result; - = inactive; . = no result shown. This is a sample that favours compounds with a hit; in the whole collection about 1.6% have one here.

SMILES	F508del corr	SUMO1 PPI mod	LMPTP inh	Scp1 inh	DNMT1 block	STEP block
CN(C)c1ccc2c(c1)[C@@H]1C[C@@H](CC(=O)NCc3ccc(Oc4ccccc4)cc3)O[C@H](CO)[C@@H]1O2	17	.	.	.	.	.
O=C(O)CSc1cc(NS(=O)(=O)c2cccc([N+](=O)[O-])c2)c2ccccc2c1O	-	-	-	-	52.4	-
CN(C)C(=O)C[C@H]1CC[C@@H]2[C@H](COC[C@@H](O)CN2Cc2nccs2)O1	-	.	.	.	.	.
NCC[C@H]1CC[C@@H](NC(=O)C2CC2)[C@@H](CO)O1	-	.	.	.	.	.
COc1ccccc1NC(=O)C(=O)NCC(c1ccco1)N1CCc2ccccc21 (stereo unspecified)	9.8	-	-	-	-	-
COc1ccc([C@H]2CC(=O)C=C(c3ccc(OC)cc3OC)C2)cc1	11	-	-	-	-	-
Cc1ccc(Cc2c(-c3ccc(C)cc3)nc3c(C)cc(Br)cn23)cc1	10.8	-	-	.	-	-
C[C@H]1CN([C@@H](C)CO)C(=O)c2cc(-c3cccnc3)cnc2O[C@@H]1CN(C)C(=O)Nc1ccc(C(F)(F)F)cc1	-	.	.	.	.	.
CNc1ccc(Br)cc(C(=O)/C=C/c2ccc(OC)cc2)c1=O	.	-	-	-	-	-
COc1ccc2nc(C)cc(N/N=C/c3ccc(F)cc3)c2c1	-	-	-	-	54.9	-
COc1ccccc1-c1cn(CC[C@@H]2CC[C@H](NC(=O)C3CCOCC3)[C@@H](CO)O2)nn1	-	.	.	.	.	.
COc1ccc(CN(C)C[C@H]2OCCCC[C@@H](C)Oc3ccc(N(C)C)cc3C(=O)N([C@@H](C)CO)C[C@@H]2C)cc1	-	.	.	.	.	.
COCCNC(=O)NC12CC3(C)CC(C)(CC(C)(C3)C1)C2	10	-	-	-	-	-
COc1cc(C(O)CO)ccc1OS(=O)(=O)O (stereo unspecified)	10.0	-	-	-	-	-
COc1ccc(N2CCN(Cc3cc(=O)oc4cc5c(cc34)CCCC5)CC2)cc1	.	-	-	-	56	-
NS(=O)(=O)c1ccc(CNC(=O)Cc2ccc(S(=O)(=O)N3CCOCC3)s2)cc1	-	-	-	-	-	-
CC(=O)Nc1sc2c(c1-c1nc3ccccc3s1)CN(C(C)C)CC2	23.5	-	-	-	77.8	-
CC(C)NC(=O)N(C)C[C@H]1Oc2cc(-c3cncnc3)ccc2S(=O)(=O)N([C@H](C)CO)C[C@H]1C	-	.	.	.	.	.
CO[C@@H]1CN(C)C(=O)c2cc(NC(=O)Nc3cccc(Cl)c3)ccc2OC[C@H](C)N(C(=O)Nc2c(C)noc2C)C[C@@H]1C	-	.	.	.	.	.
Cc1ccccc1Nc1nc(N)nc(COC(=O)c2cccc(S(=O)(=O)N(C)C)c2)n1	-	-	-	-	-	-
O=S(=O)(c1ccccc1)c1nnn2c1nc(NC1CCN(Cc3ccccc3)CC1)c1ccccc12	-	-	65.5	-	-	-
COc1cccc(NC(=O)N2CC(=O)N3[C@H](CO)[C@@H](c4ccc(C5=CCCCC5)cc4)[C@H]3C2)c1	-	.	.	.	.	.
COc1ccc(CCn2c(NN=C(C)C)nc3c2c(=O)[nH]c(=O)n3C)cc1	9.8	-	-	-	-	-
O=C(C[C@H]1CC[C@H]2[C@@H](COC[C@H](O)CN2C(=O)Nc2ccccc2)O1)NCc1ccncn1	-	.	.	.	.	.
CC=Cc1ccc2n(c1=O)C[C@H]1[C@H](CO)[C@@H](C(=O)N(C)C)N(CC3CCCCC3)[C@@H]21 (mixture of isomers)	-	.	.	.	.	.
COc1ccc(C(=O)NC(=S)Nc2cccc3ncccc23)cc1[N+](=O)[O-]	-	55.8	-	-	-	-
